In experiment [1] the target is T1, Aldo-keto reductase family 1 member C2 (Homo sapiens) (UniProt P52895).
T1 sequence (whole entry): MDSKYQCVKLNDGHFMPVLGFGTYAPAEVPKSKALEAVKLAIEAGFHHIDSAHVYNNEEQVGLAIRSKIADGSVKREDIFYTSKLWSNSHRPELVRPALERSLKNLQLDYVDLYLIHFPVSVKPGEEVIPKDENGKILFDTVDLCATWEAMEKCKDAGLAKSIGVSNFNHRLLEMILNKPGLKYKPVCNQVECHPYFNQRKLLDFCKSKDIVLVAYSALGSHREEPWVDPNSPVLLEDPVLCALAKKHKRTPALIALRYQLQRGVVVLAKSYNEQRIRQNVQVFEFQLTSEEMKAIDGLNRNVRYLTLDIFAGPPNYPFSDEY
The experiment is described as follows: Inhibition of recombinant AKR1C2 (unknown origin) assessed as decrease in oxidation of 1-acenaphthenol substrate at 100 uM by spectrophotometric analysis. An outline of the steps:
(§1)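 Single-point screen at 100 μM compound. Recombinant enzyme oxidizes 1-acenaphthenol with 2.3 mM NAD⁺ in 100 mM phosphate buffer pH 9.0, 0.005% Triton X-114, 5% DMSO. AKR1C1: 30 μM substrate (Km), 0.3 μM enzyme. AKR1C2: 50 μM substrate (Km), 0.2 μM enzyme. NADH formation read at 340 nm from initial velocities. Result given as % inhibition.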

The target of experiment [2] is T2, Aldo-keto reductase family 1 member C1 (Homo sapiens) (UniProt Q04828).
T2 sequence (whole entry): T1 sequence (whole entry) with V38T, H47R, V54L, S87C, M151V, H170R, L172Q
Kind of experiment: Inhibition of human recombinant AKR1C1 expressed in Escherichia coli assessed as decrease in oxidation of 1-acenaphthenol substrate at 100 uM by spectrophotometric analysis. In a few lines:
as §1

Experiment [3] addresses T3, Aldo-keto reductase family 1 member C3 (Homo sapiens, UniProt P42330).
T3 sequence (P42330 whole entry): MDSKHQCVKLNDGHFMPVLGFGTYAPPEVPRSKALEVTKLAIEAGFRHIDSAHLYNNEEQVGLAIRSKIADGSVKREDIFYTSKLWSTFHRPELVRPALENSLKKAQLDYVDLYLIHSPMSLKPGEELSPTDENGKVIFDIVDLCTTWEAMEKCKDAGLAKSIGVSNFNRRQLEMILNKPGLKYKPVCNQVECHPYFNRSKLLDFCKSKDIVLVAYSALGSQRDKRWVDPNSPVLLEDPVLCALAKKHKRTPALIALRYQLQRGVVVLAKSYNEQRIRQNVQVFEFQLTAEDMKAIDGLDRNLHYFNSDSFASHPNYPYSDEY
Kind of experiment: Inhibition of recombinant AKR1C3 (unknown origin) assessed as decrease in oxidation of 1-acenaphthenol substrate by spectrophotometric analysis.

The target in experiment [4] is T4, Aldo-keto reductase family 1 member C2 (Homo sapiens, UniProt P52895).
T4 sequence (P52895 whole entry): T1 sequence (whole entry)
Kind of experiment: Inhibition of recombinant AKR1C2 (unknown origin) assessed as decrease in oxidation of 1-acenaphthenol substrate by spectrophotometric analysis. In a few lines:
(§2)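 IC50 measured for compounds giving over 50% inhibition at 100 μM. Assay uses 1-acenaphthenol oxidation with 2.3 mM NAD⁺ in pH 9.0 100 mM phosphate buffer with 0.005% Triton X-114 and 5% DMSO. AKR1C1 runs at 30 μM substrate and 0.3 μM enzyme; AKR1C2 at 50 μM substrate and 0.2 μM enzyme. Initial rates come from NADH at 340 nm. IC50 is read from log[inhibitor] versus % inhibition plots.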

Experiment [5] has as its target T5, Aldo-keto reductase family 1 member C1 (Homo sapiens, UniProt Q04828).
T5 sequence (Q04828 whole entry): T1 sequence (whole entry) with V38T, H47R, V54L, S87C, M151V, H170R, L172Q
Kind of experiment: Inhibition of human recombinant AKR1C1 expressed in Escherichia coli assessed as decrease in oxidation of 1-acenaphthenol substrate by spectrophotometric analysis. An outline of the steps:
as §2

The values that follow come from ChEMBL document CHEMBL2331309, “2,3-Diarylpropenoic acids as selective non-steroidal inhibitors of type-5 17β-hydroxysteroid dehydrogenase (AKR1C3)” (Eur J Med Chem, 2013).

Each structure is given as a SMILES string. Positions count from the first letter of the chain named. pIC50: −log10 of the molar value. Calls of active or inactive are those of the source. The rule behind the calls is not given here.

Turning to `COc1cc(/C=C(/C(=O)O)c2ccc(S(C)(=O)=O)cc2)cc(OC)c1OC`, the inhibition entry in experiment [1] and in experiment [2] was “inactive” throughout.
With `CS(=O)(=O)c1ccc(/C(=C\c2ccc(C(F)(F)F)cc2)C(=O)O)cc1`, the pIC50 in experiment [3] was 4.63. For the same molecule, the inhibition in experiment [1] was 18.4%; in experiment [2], 3.5%.
Taken in the same sequence, the figures for `CS(=O)(=O)c1ccc(/C(=C\c2ccccc2)C(=O)O)cc1` were 4.16, 27.3% and 26.3%.
On to `COc1cc(/C(=C\c2cccc(F)c2)C(=O)O)cc(OC)c1OC`, for which the pIC50 in experiment [4] was 4.11. Moreover, the figures for the inhibition in experiment [1] and in experiment [2] were 55.9% and 7.8%, respectively.
Consider `CS(=O)(=O)c1ccc(/C=C(/C(=O)O)c2cccc(Cl)c2)cc1`, for which the results for the pIC50 in experiment [3], in experiment [4] and in experiment [5] were 4.12, 4.64 and 4.71, respectively. Also, the inhibition in experiment [1] was found to be 66.4%; in experiment [2] it was 75.9%.
Regarding `Cc1ccc(/C=C(/C(=O)O)c2ccc(S(C)(=O)=O)cc2)cc1`, in experiment [3], the pIC50 is 4.87. Moreover, the inhibition in experiment [1] was found to be 1.1%. Besides, the inhibition entry in experiment [2] was “inactive”.
Take `CS(=O)(=O)c1ccc(/C=C(/C(=O)O)c2ccc(F)cc2)cc1`: the values for the pIC50 in experiment [4] and in experiment [5] were 4.35 and 4.63, respectively. For the same molecule, the inhibition in experiment [1] was 69.7%; in experiment [2], 86.1%.
Turning to `COc1ccc(/C=C(/C(=O)O)c2cc(OC)c(OC)c(OC)c2)cc1F`, the inhibition in experiment [1] was 9.9%; in experiment [2], -5.2%.
Taken in the same sequence, the figures for `CC(=O)NS(=O)(=O)c1ccc(/C=C(/C(=O)O)c2ccc(S(C)(=O)=O)cc2)cc1` were 10.6% and 5.9%.
For the molecule `CS(=O)(=O)c1ccc(/C=C(/C(=O)O)c2ccc3c(c2)OCO3)cc1`, the inhibition amounted to 24.2% in experiment [1] and 45.2% in experiment [2].
The like results for `CS(=O)(=O)c1ccc(/C(=C\c2ccc(O)cc2)C(=O)O)cc1` were, in that order, “inactive” and “inactive”.
As to `O=C(O)/C(=C/c1ccccc1)c1ccccc1`, the values for the inhibition in experiment [1] and in experiment [2] were 47.5% and 90.1%, respectively. The pIC50 in experiment [5] is 5.10.
As to `CS(=O)(=O)c1ccc(/C(=C\c2ccc(Cl)cc2)C(=O)O)cc1`, the pIC50 in experiment [3] was 4.97. The inhibition stood at 24.3% in experiment [1] and 34.7% in experiment [2].
Consider `COc1ccc(/C=C(/C(=O)O)c2cc(OC)c(OC)c(OC)c2)cc1OC`, for which the inhibition was found to be 0.6% in experiment [1] and 6.1% in experiment [2].
Taken in the same sequence, the figures for `COc1cc(/C(=C\c2cccc3ccccc23)C(=O)O)cc(OC)c1OC` were 13.8% and 6.4%.
As to `CSc1ccc(/C=C(/C(=O)O)c2ccccc2)cc1`, the pIC50 in experiment [3] was 4.52; in experiment [4], 4.39; in experiment [5], 4.91. The figures for the inhibition in experiment [1] and in experiment [2] were 59.1% and 87%, respectively.
On to `CS(=O)(=O)c1ccc(/C(=C\c2ccc(O)c(O)c2)C(=O)O)cc1`, for which, in experiment [3], the pIC50 was 4.48. In addition, the inhibition was 27.2% in experiment [1] and 46.5% in experiment [2].
`CCc1ccc(/C=C(/C(=O)O)c2ccc(S(C)(=O)=O)cc2)cc1`: in experiment [3], the pIC50 was 4.87. Further, the inhibition result in experiment [1] and in experiment [2] was “inactive” throughout.
For the molecule `COc1ccc(/C=C(/C(=O)O)c2cccc3ccccc23)cc1OC`, the pIC50 was 3.89 in experiment [3] and 4.62 in experiment [4]. Also, the inhibition in experiment [1] is 77.8%; in experiment [2], 29.4%.
`CSc1ccc(/C=C(/C(=O)O)c2ccc(Cl)cc2)cc1`: the pIC50 in experiment [3] is 5.08; in experiment [4] it was 4.56; in experiment [5], 5.18. Further, the inhibition was 75.2% in experiment [1] and 88.1% in experiment [2].
As to `COc1ccc(/C=C(/C(=O)O)c2ccc(S(C)(=O)=O)cc2)cc1`, the pIC50 in experiment [3] was 4.43. Besides, the inhibition result in experiment [1] and in experiment [2] was “inactive” throughout.
Regarding `CS(=O)(=O)c1ccc(/C=C(/C(=O)O)c2ccccc2)cc1`, the pIC50 is 3.86 in experiment [3], 4.46 in experiment [4] and 4.51 in experiment [5]. Moreover, the inhibition in experiment [1] was found to be 61.4%; in experiment [2], 77.6%.
For `CC(=O)NS(=O)(=O)c1ccc(/C=C(/C(=O)O)c2ccccc2)cc1`, the figures for the pIC50 in experiment [4] and in experiment [5] were 4.60 and 5.06, respectively. Further, the inhibition came out at 87.3% in experiment [1] and 97.8% in experiment [2].
For the molecule `CS(=O)(=O)c1ccc(/C(=C\c2cccc(Br)c2)C(=O)O)cc1`, the results for the pIC50 in experiment [3] and in experiment [4] were 4.87 and 4.13, respectively. Moreover, the inhibition in experiment [1] came out at 58.3%; in experiment [2] it was 34.8%.
As to `COc1ccc(/C=C(/C(=O)O)c2ccc3ccccc3c2)cc1OC`, the negative logarithm of the IC50 (pIC50) in experiment [3] was 4.41. The inhibition turned out to be 39.6% in experiment [1] and 9.7% in experiment [2].
As to `COc1ccc(/C=C(/C(=O)O)c2cc(OC)c(OC)c(OC)c2)cc1`, the inhibition in experiment [1] came out at 4.3%; in experiment [2] it was 15.1%.
Taken in the same sequence, the figures for `COc1cc(/C(=C\c2ccc3ccccc3c2)C(=O)O)cc(OC)c1OC` were 15.9% and 9.6%.
The like results for `COc1cc(/C(=C\c2cccc(OC(C)=O)c2)C(=O)O)cc(OC)c1OC` were, in that order, 27% and 40%.
Regarding `CC(=O)O[C@]1(C(C)=O)CC[C@H]2[C@@H]3C[C@H](C)C4=CC(=O)CC[C@]4(C)[C@H]3CC[C@@]21C` [MEDROXYPROGESTERONE ACETATE], the figures for the negative-log IC50 (pIC50) in experiment [3], in experiment [4] and in experiment [5] were 6.52, 5.39 and 5.74, respectively.
On to `COc1ccc(/C=C(/C(=O)O)c2cc(OC)c(OC)c(OC)c2)cc1O`, for which, in experiment [3], the pIC50 is 3.92. Besides, the inhibition worked out at 20.6% in experiment [1] and 14.4% in experiment [2].
With `CSc1ccc(/C=C(/C(=O)O)c2ccc(S(C)(=O)=O)cc2)cc1`, in experiment [3], the pIC50 was 5.24. In addition, the inhibition in experiment [1] came to 14.4%; in experiment [2], 43.8%.
Consider `CSc1ccc(-c2ccc(/C=C(/C(=O)O)c3ccc(S(C)(=O)=O)cc3)cc2)cc1`, for which the inhibition in experiment [1] was determined as 57.4%; in experiment [2], 64.7%.
As for `CS(=O)(=O)c1ccc(/C=C(/C(=O)O)c2ccc(S(C)(=O)=O)cc2)cc1`, in experiment [3], the pIC50 is 4.29. Besides, the inhibition entry in experiment [1] and in experiment [2] was “inactive” throughout.
For the molecule `CS(=O)(=O)c1ccc(/C(=C\c2ccc(Br)cc2)C(=O)O)cc1`, the pIC50 in experiment [3] is 5.31. Moreover, the results for the inhibition in experiment [1] and in experiment [2] were 19.2% and 28.7%, respectively.
Take `COc1ccc(/C=C(/C(=O)O)c2cc(OC)c(OC)c(OC)c2)cc1OC(C)=O`: the inhibition is 3.2% in experiment [1] and 8% in experiment [2].
Taken in the same sequence, the figures for `CS(=O)(=O)c1ccc(/C(=C\c2cccc(O)c2)C(=O)O)cc1` were “inactive” and “inactive”.
Take `CS(=O)(=O)c1ccc(/C(=C\c2cccc(Cl)c2)C(=O)O)cc1`: in experiment [3], the pIC50 is 4.77. Further, the inhibition in experiment [1] turned out to be 43%; in experiment [2] it was 44.5%.
Take `CS(=O)(=O)c1ccc(/C(=C\c2cccc(F)c2)C(=O)O)cc1`: the pIC50 in experiment [3] was 4.41. The inhibition in experiment [1] was found to be 27%; in experiment [2] it was 15.4%.
The like results for `CS(=O)(=O)c1ccc(/C(=C\c2ccc(F)cc2)C(=O)O)cc1` were, in that order, 4.37, 9.2% and 21%.

A word on the inhibition: it is the relative decrease from the control value, in per cent. For orientation: pIC50 means the IC50 on a negative log10 scale, so that one unit is a factor of ten.
